Measured values published in ChEMBL document CHEMBL3745598, “Synthesis and biological evaluation of disubstituted amidoxanthones as potential telomeric G-quadruplex DNA-binding and apoptosis-inducing agents” (Bioorg Med Chem, 2016).
Active and inactive are the calls of the source. The calls are words filed in the database; no cut-off is given here.

Experiments:
[1] = (§1) Antiproliferative activity against human SGC7901 cells after 44 hrs by MTT assay; type: functional, cell-based; settings: SGC-7901, 44 h
Procedure, shortened: (§2)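 HeLa, A549, SGC-7901 and MCF-7 cells seeded at 5 × 10^4 per well in DMEM at 37 °C, 5% CO2, incubated overnight. Cells were then treated at […], with 0.5% DMSO as control. MTT added for 4 h at 37 °C, formazan dissolved in DMSO, absorbance read at 570 nm. Inhibition % = (1 − Atreatment/Acontrol) × 100. Triplicate wells, each experiment repeated at least three times.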

SGC-7901 = test: as §1; type: functional, cell-based; procedure, shortened: as §2
HeLa [2] = test: Induction of apoptosis in human HeLa cells assessed as chromatin condensation after 24 hrs by AO/EB staining-based fluorescent microscopic analysis; type: functional, cell-based
Procedure, shortened: (§3)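 HeLa monolayers were grown in 24-well plates and exposed for 24 h at 0, 5, 10, 20 and 40 µM. Cells were stained 10 min with AO/EB dye mix (100 µg/mL each) and washed with PBS. Morphology was then viewed by fluorescence microscopy: chromatin condensation, nuclear fragmentation, and membrane integrity.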

MCF7 = test: Antiproliferative activity against human MCF7 cells after 44 hrs by MTT assay; type: functional, cell-based; settings: for IC50: MCF7, 44 h; procedure, shortened: as §2
A549 = test: Antiproliferative activity against human A549 cells after 44 hrs by MTT assay; type: functional, cell-based; settings: for IC50: A549, 44 h; procedure, shortened: as §2
HeLa [3] = test: Antiproliferative activity against human HeLa cells after 44 hrs by MTT assay; type: functional, cell-based; procedure, shortened: as §2
HeLa [4] = test: Induction of apoptosis in human HeLa cells assessed as nuclear fragmentation after 24 hrs by AO/EB staining-based fluorescent microscopic analysis; type: functional, cell-based; procedure, shortened: as §3
HeLa [5] = test: Induction of apoptosis in human HeLa cells assessed as increase in apoptotic ratio after 24 hrs by annexin V-FITC/propidium iodide staining-based flow cytometric analysis; type: functional, cell-based
Procedure, shortened: (§4)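 HeLa cells were seeded at 3 × 10^5 per well in DMEM at 37 °C, 5% CO2, and treated with 0, 10, 20 or 40 µM for 24 h. Cells were trypsinized, washed in cold PBS, resuspended in binding buffer, and stained with Annexin V-FITC plus PI for 20 min in the dark. Flow cytometry quadrants defined early (Annexin+/PI−) and late (Annexin+/PI+) apoptotic cells.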

Homo sapiens [6] = organism: Homo sapiens; test: Stabilization of HTG21 G-quadruplex DNA at 2.5 to 15 uM by PCR-stop assay
Procedure, shortened: (§5)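 PCR-stop on forward primer HTG21 or mutant HTG21mu with reverse primer RevHTG21, each primer 0.4 µM. Mixes contained 0.2 mM dNTP and 1.5 U Taq in 1× Thermopol buffer (20 mM Tris–HCl, 10 mM KCl, 10 mM (NH4)2SO4, 2 mM MgSO4, 0.1% Triton X-100, pH 8.8). Ligand was tested at 0–15 µM. Products were resolved by electrophoresis and imaged under UV.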

Homo sapiens [7] = organism: Homo sapiens; test: Binding affinity to HTG21 G-quadruplex DNA assessed as transition temperature using Na+ buffer at 1:1 compound to DNA ratio by CD spectrometric analysis (reference value: 55.1 degC)
Procedure, shortened: (§6)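 CD melting of HTG21 at 5 µM with ligand at 5 µM (1:1). Buffer was Tris–HCl 10 mM, pH 7.4, containing KCl or NaCl. Signal was monitored at 295 nm and curves were normalized to obtain the melting temperature. HTG21 was pre-annealed at 95 °C for 5 min, cooled slowly, and held at 4 °C overnight.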

Homo sapiens [8] = organism: Homo sapiens; test: Binding affinity to HTG21 G-quadruplex DNA assessed as hypochromicity by electronic absorption spectroscopic analysis
Procedure, shortened: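 Absorption titration with ligand fixed at […] and HTG21 added at […], in Tris–HCl 10 mM, pH 7.4, containing KCl or NaCl. HTG21 was annealed at 95 °C for 5 min, cooled slowly, and held at 4 °C overnight. Absorbance decrease was followed. Binding constant was taken from a plot of [DNA]/(εa−εf) versus [DNA].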

Homo sapiens [9] = organism: Homo sapiens; test: Stabilization of HTG21mu G-quadruplex DNA at 15 uM by PCR-stop assay; procedure, shortened: as §5
HeLa [10] = test: Induction of apoptosis in human HeLa cells assessed as early apoptotic cells at 40 uM after 24 hrs by annexin V-FITC/propidium iodide staining-based flow cytometric analysis (reference value: 0.11%); type: functional; procedure, shortened: as §4
HeLa [11] = test: Induction of apoptosis in human HeLa cells assessed as late apoptotic cells at 20 uM after 24 hrs by annexin V-FITC/propidium iodide staining-based flow cytometric analysis (reference value: 0.36%); type: functional; procedure, shortened: as §4
Calf thymus DNA [12] = test: Binding affinity to calf thymus DNA assessed as hypochromicity by electronic absorption spectroscopic analysis; type: nucleic-acid assay; settings: Bos taurus
HeLa [13] = test: Induction of apoptosis in human HeLa cells assessed as early apoptotic cells at 20 uM after 24 hrs by annexin V-FITC/propidium iodide staining-based flow cytometric analysis (reference value: 0.11%); type: functional; procedure, shortened: as §4
HeLa [14] = test: Induction of apoptosis in human HeLa cells assessed as early apoptotic cells at 10 uM after 24 hrs by annexin V-FITC/propidium iodide staining-based flow cytometric analysis (reference value: 0.11%); type: functional; procedure, shortened: as §4
HeLa [15] = test: Induction of apoptosis in human HeLa cells assessed as late apoptotic cells at 10 uM after 24 hrs by annexin V-FITC/propidium iodide staining-based flow cytometric analysis (reference value: 0.36%); type: functional; procedure, shortened: as §4
Homo sapiens [16] = organism: Homo sapiens; test: Binding affinity to HTG21 G-quadruplex DNA at 5 uM by fluorescence emission spectroscopic analysis
Procedure, shortened: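 Fluorescence emission titration with ligand fixed at […] and annealed HTG21 varied up to […]. Buffer was Tris–HCl 10 mM, pH 7.4, containing KCl or NaCl. Quenching was plotted as F0/F versus [HTG21]/[compound] and fitted.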

HeLa [17] = test: Induction of apoptosis in human HeLa cells assessed as late apoptotic cells at 40 uM after 24 hrs by annexin V-FITC/propidium iodide staining-based flow cytometric analysis (reference value: 0.36%); type: functional; procedure, shortened: as §4
Homo sapiens [18] = organism: Homo sapiens; test: Binding affinity to HTG21 G-quadruplex DNA assessed as transition temperature using K+ buffer at 1:1 compound to DNA ratio by CD spectrometric analysis (reference value: 64.6 degC); procedure, shortened: as §6
Calf thymus DNA [19] = test: Binding affinity to calf thymus DNA at 5 uM by fluorescence emission spectroscopic analysis; type: nucleic-acid assay; settings: Bos taurus
Homo sapiens [20] = organism: Homo sapiens; test: Binding affinity to HT6 G-quadruplex DNA at 0.5 to 1 compound to DNA ratio by NMR spectroscopic analysis
Procedure, shortened: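 1H NMR at 25 °C on d(TTAGGG) 0.2 mM in 90% H2O/10% D2O with 150 mM KCl and 25 mM potassium phosphate, pH 7.0. Compound/quadruplex ratios were 0, 0.5 and 1. Watergate water suppression was used, and imino proton signals were monitored. Oligonucleotide was HPLC-purified.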

SMILES | IC50 [1] | Activity (SGC-7901) | Activity (HeLa [2]) | Activity (MCF7) | IC50 (MCF7) | Activity (A549) | IC50 (A549) | Activity (HeLa [3]) | IC50 (HeLa [3]) | Activity (HeLa [4]) | also measured
CCN(CC)CC(=O)Nc1ccc2oc3ccc(NC(=O)CN(CC)CC)cc3c(=O)c2c1 | 32.2 µM | Dose-dependent effect | Dose-dependent effect | Dose-dependent effect | 26.6 µM | Dose-dependent effect | 19.9 µM | Dose-dependent effect | 20.4 µM | Dose-dependent effect | –
O=C(CN1CCCCC1)Nc1ccc2oc3ccc(NC(=O)CN4CCCCC4)cc3c(=O)c2c1 | 86.7 µM | Dose-dependent effect | Dose-dependent effect | Dose-dependent effect | 83.9 µM | Dose-dependent effect | > 100 µM | Dose-dependent effect | > 100 µM | Dose-dependent effect | –
CN(C)CC(=O)Nc1ccc2oc3ccc(NC(=O)CN(C)C)cc3c(=O)c2c1 | 17.3 µM | Dose-dependent effect | Dose-dependent effect | Dose-dependent effect | 23 µM | Dose-dependent effect | 18.7 µM | Dose-dependent effect | 13.2 µM | Dose-dependent effect | Activity (HeLa [5]): Dose-dependent effect; Activity (Homo sapiens [6]): Active; T (Homo sapiens [7]): 60.8 °C; Kb (Homo sapiens [8]): 2.89 ×10⁴ /M; Activity (Homo sapiens [9]): inactive; Activity (HeLa [10]): 32.07%; Activity (HeLa [11]): 18.24%; Kb (Calf thymus DNA [12]): 0.46 ×10⁴ /M; Activity (HeLa [13]): 22.69%; Activity (HeLa [14]): 12.36%; Activity (HeLa [15]): 9.45%; Activity (Homo sapiens [16]): Active; Activity (HeLa [17]): 60.78%; T (Homo sapiens [18]): 70.3 °C; Activity (Calf thymus DNA [19]): inactive; Activity (Homo sapiens [20]): Active
O=C(CN1CCCC1)Nc1ccc2oc3ccc(NC(=O)CN4CCCC4)cc3c(=O)c2c1 | 35.9 µM | Dose-dependent effect | Dose-dependent effect | Dose-dependent effect | 34.9 µM | Dose-dependent effect | 21.5 µM | Dose-dependent effect | 48.2 µM | Dose-dependent effect | –
O=C(CN1CCOCC1)Nc1ccc2oc3ccc(NC(=O)CN4CCOCC4)cc3c(=O)c2c1 | 84.9 µM | Dose-dependent effect | Dose-dependent effect | Dose-dependent effect | > 100 µM | Dose-dependent effect | 80.5 µM | Dose-dependent effect | > 100 µM | Dose-dependent effect | –
